Values belong to the molecule of their own block, whether it stands above or below them. The source made the active and inactive calls. The rule behind the calls is not given here.
Columns and labels:
[1] = molecular target: T1, C-C chemokine receptor type 2 (Homo sapiens, UniProt P41597); experiment: Displacement of [125I]MCP-1 from CCR2 in human PMBC
Target sequence in this assay (P41597 whole entry): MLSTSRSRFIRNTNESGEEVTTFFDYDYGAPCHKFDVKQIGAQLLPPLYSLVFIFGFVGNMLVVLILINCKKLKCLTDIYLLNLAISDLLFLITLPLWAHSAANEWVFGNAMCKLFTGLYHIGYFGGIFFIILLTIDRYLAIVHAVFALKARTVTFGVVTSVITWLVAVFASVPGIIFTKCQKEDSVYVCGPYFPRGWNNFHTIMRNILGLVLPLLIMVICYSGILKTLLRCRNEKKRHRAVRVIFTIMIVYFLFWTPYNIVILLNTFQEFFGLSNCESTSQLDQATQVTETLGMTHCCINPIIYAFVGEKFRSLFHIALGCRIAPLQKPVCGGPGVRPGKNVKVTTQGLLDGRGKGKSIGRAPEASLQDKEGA

[2] = molecular target: T1, C-C chemokine receptor type 2; experiment: Displacement of [125I]MCP-1 from CCR2 in human PMBC up to 2400 nM
Summary of the method: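 Competition binding against [¹²⁵I]MCP-1 using human peripheral blood mononuclear cells at room temperature. IC50 typically given as the mean of two determinations (± standard deviation).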
Target sequence in this assay (P41597 whole entry, looked up): as the sequence (P41597 whole entry) above

[3] = molecular target: T1, C-C chemokine receptor type 2; experiment: Displacement of [125I]MCP-1 from CCR2 in human THP1 cells; assay type: cell-based, THP-1
Summary of the method: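 Competition binding against [¹²⁵I]MCP-1 using THP-1 cells in place of peripheral blood mononuclear cells. IC50 typically given as the mean of two determinations.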
Target sequence in this assay (P41597 whole entry): as above

[4] = Metabolic stability of the compound in rat liver microsomes assessed as compound remaining at 0.5 uM aftet 10 mins; assay type: ADME, Microsome; conditions: read-out: Stability
Summary of the method: (§1)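 Test compound at 0.5 μM initial concentration incubated 10 min with human, rat or mouse liver microsomes. Stability expressed as percentage of parent compound remaining at the end of incubation.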

[5] = Metabolic stability of the compound in mouse liver microsomes assessed as compound remaining at 0.5 uM aftet 10 mins; assay type: ADME, Microsome; conditions: read-out: Stability; summary of the method: as §1
[6] = Metabolic stability of the compound in human liver microsomes assessed as compound remaining at 0.5 uM aftet 10 mins; assay type: ADME, Microsome; conditions: read-out: Stability; summary of the method: as §1
[7] = molecular target: C-C chemokine receptor type 5 (Homo sapiens, UniProt P51681); experiment: Displacement of [125I]MIP-1beta from CCR5
C-C chemokine receptor type 5, sequence (P51681 whole entry): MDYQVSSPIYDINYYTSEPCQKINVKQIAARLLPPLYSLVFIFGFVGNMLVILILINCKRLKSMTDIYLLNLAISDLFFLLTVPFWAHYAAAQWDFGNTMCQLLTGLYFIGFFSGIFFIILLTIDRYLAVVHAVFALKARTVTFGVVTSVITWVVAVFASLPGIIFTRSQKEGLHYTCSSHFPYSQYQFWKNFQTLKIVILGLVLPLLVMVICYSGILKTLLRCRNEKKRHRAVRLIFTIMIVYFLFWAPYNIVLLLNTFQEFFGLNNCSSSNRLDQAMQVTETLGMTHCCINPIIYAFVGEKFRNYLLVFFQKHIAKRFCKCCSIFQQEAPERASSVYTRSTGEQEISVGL

[8] = species on record: Homo sapiens; experiment: Selectivity ratio of IC50 for CCR5 to IC50 for human CCR2

SMILES: O=C(CNC(=O)c1cccc(C(F)(F)F)c1)N[C@H]1CC[C@@H](N2CCCCC2)[C@@H](CS(=O)(=O)c2ccccc2)C1 (racemic)
IC50 [1]: 340 nM

SMILES: CC(C)N(C)[C@H]1CC[C@@H](NC(=O)CNC(=O)c2cccc(C(F)(F)F)c2)C[C@H]1CS(=O)(=O)c1ccccc1
inhibition [2]: inactive

SMILES: CC(C)N(C)[C@@H]1CC[C@H](NC(=O)CNC(=O)c2cc(C(F)(F)F)ccc2NC(=O)N2CCC2)C[C@@H]1CS(=O)(=O)c1ccccc1 (racemic)
IC50 [3]: 34 nM

SMILES: CC(C)N[C@@H]1CC[C@H](NC(=O)CNC(=O)c2cccc(C(F)(F)F)c2)C[C@H]1CS(=O)(=O)c1ccccc1
IC50 [1]: 310 nM

SMILES: N[C@H]1CC[C@@H](NC(=O)CNC(=O)c2cccc(C(F)(F)F)c2)CC1
IC50 [1]: 4100 nM

SMILES: CC(C)N(C)[C@@H]1CC[C@H](NC(=O)CNC(=O)c2cccc(C(F)(F)F)c2)C[C@@H]1CS(=O)(=O)c1ccccc1 (racemic)
IC50 [3]: 89 nM

SMILES: CC(C)N(C)[C@H]1CC[C@@H](NC(=O)CNC(=O)c2cccc(C(F)(F)F)c2)CC1
IC50 [1]: 72 nM

SMILES: N[C@@H]1CC[C@H](NC(=O)CNC(=O)c2cccc(C(F)(F)F)c2)[C@H](CS(=O)(=O)c2ccccc2)C1 (racemic)
IC50 [1]: 37 nM

SMILES: N[C@@H]1CC[C@H](NC(=O)CNC(=O)c2cccc(C(F)(F)F)c2)C[C@H]1CS(=O)(=O)c1ccccc1
IC50 [1]: 3700 nM

SMILES: CCN[C@@H]1CC[C@H](NC(=O)CNC(=O)c2cccc(C(F)(F)F)c2)C[C@@H]1CS(=O)(=O)c1ccccc1 (racemic)
IC50 [1]: 27 nM | remaining at 10 min, 0.5 µM [4]: 23% | remaining at 10 min, 0.5 µM [5]: 25% | remaining at 10 min, 0.5 µM [6]: 24%

SMILES: N[C@@H]1CC[C@H](NC(=O)CNC(=O)c2cc(C(F)(F)F)ccc2NC(=O)N2CCC2)C[C@@H]1CS(=O)(=O)c1ccccc1 (racemic)
remaining at 10 min, 0.5 µM [4]: 71% | IC50 [7]: 7300 nM | remaining at 10 min, 0.5 µM [5]: 87% | remaining at 10 min, 0.5 µM [6]: 70%

SMILES: CC(C)N[C@@H]1CC[C@H](NC(=O)CNC(=O)c2cccc(C(F)(F)F)c2)[C@H](CS(=O)(=O)c2ccccc2)C1
IC50 [1]: 5.2 nM

SMILES: N[C@@H]1CC[C@H](NC(=O)CNC(=O)c2cccc(C(F)(F)F)c2)C[C@@H]1CS(=O)(=O)c1ccccc1 (racemic)
IC50 [1]: 59 nM | remaining at 10 min, 0.5 µM [4]: 57% | remaining at 10 min, 0.5 µM [5]: 96% | remaining at 10 min, 0.5 µM [6]: 100%

SMILES: CC(C)N(C)[C@@H]1CC[C@H](NC(=O)CNC(=O)c2cccc(C(F)(F)F)c2)C[C@H]1CS(=O)(=O)c1ccccc1
IC50 [1]: 2900 nM

SMILES: CN[C@@H]1CC[C@H](NC(=O)CNC(=O)c2cccc(C(F)(F)F)c2)C[C@@H]1CS(=O)(=O)c1ccccc1 (racemic)
IC50 [1]: 180 nM

SMILES: O=C(CNC(=O)c1cccc(C(F)(F)F)c1)N[C@H]1CC[C@@H](NC2CCC2)[C@@H](CS(=O)(=O)c2ccccc2)C1 (racemic)
IC50 [1]: 34 nM

Now from value to molecule:

IC50 [1]: 79 nM
SMILES: CC(C)N(C)[C@@H]1CC[C@H](NC(=O)CNC(=O)c2cccc(C(F)(F)F)c2)C[C@@H]1CS(=O)(=O)c1ccccc1

IC50 [1]: 54 nM | remaining at 10 min, 0.5 µM [4]: 8% | remaining at 10 min, 0.5 µM [5]: 28% | remaining at 10 min, 0.5 µM [6]: 11%
SMILES: CCCN[C@@H]1CC[C@H](NC(=O)CNC(=O)c2cccc(C(F)(F)F)c2)C[C@@H]1CS(=O)(=O)c1ccccc1 (racemic)

IC50 [1]: 12 nM | remaining at 10 min, 0.5 µM [4]: 0.9% | remaining at 10 min, 0.5 µM [5]: 9.6% | remaining at 10 min, 0.5 µM [6]: 4.4%
SMILES: CC(C)N[C@@H]1CC[C@H](NC(=O)CNC(=O)c2cccc(C(F)(F)F)c2)C[C@@H]1CS(=O)(=O)c1ccccc1 (racemic)

IC50 [3]: 12 nM
SMILES: CCN[C@@H]1CC[C@H](NC(=O)CNC(=O)c2cc(C(F)(F)F)ccc2NC(=O)N2CCC2)C[C@@H]1CS(=O)(=O)c1ccccc1 (racemic)

IC50 [1]: 570 nM
SMILES: CC(C)N[C@H]1CC[C@@H](NC(=O)CNC(=O)c2cccc(C(F)(F)F)c2)CC1

IC50 [1]: 130 nM | remaining at 10 min, 0.5 µM [4]: 3.9% | remaining at 10 min, 0.5 µM [5]: 4.3% | remaining at 10 min, 0.5 µM [6]: 4.4%
SMILES: CN(C)[C@@H]1CC[C@H](NC(=O)CNC(=O)c2cccc(C(F)(F)F)c2)C[C@@H]1CS(=O)(=O)c1ccccc1 (racemic)

IC50 [3]: 6.6 nM | IC50 [7]: 810 nM | Ratio IC50 [8]: > 100
SMILES: CC(C)N[C@@H]1CC[C@H](NC(=O)CNC(=O)c2cc(C(F)(F)F)ccc2NC(=O)N2CCC2)C[C@@H]1CS(=O)(=O)c1ccccc1 (racemic)

IC50 [1]: 370 nM
SMILES: CCCN(C)[C@@H]1CC[C@H](NC(=O)CNC(=O)c2cccc(C(F)(F)F)c2)C[C@@H]1CS(=O)(=O)c1ccccc1 (racemic)
